Published values gathered from unrelated publications.
Target: 5-hydroxytryptamine receptor 2A (HTR2A, Homo sapiens, UniProt P28223)
Observed: ligand displacement

Compound	method	concentration	inhibition
COc1cc2c3c(c1OC)-c1cc4c(cc1CC3N(C)CC2c1ccccc1)OCO4 (stereo not shown)	radioligand	10 µM	< 50%
N#Cc1cc(Cn2c(N3CCCC3)nc3ccccc32)ccc1F	–	10 µM	5.32%
CN1CCN(CCCOc2ccc(=O)n(-c3ccc(Cl)c(Cl)c3)n2)CC1	–	1 µM	34.9%
CCCNc1nc2ccccc2n1Cc1ccc(Cl)cc1	–	10 µM	59.8%
C#CCOCCOCCOc1ccc2c3c1C1CCCC1N3CCNC2 (racemic)	radioligand	10 µM	~70%
COc1ccc(-n2nc(OCCCN3CCCCC3)ccc2=O)cc1	–	1 µM	49.4%
O=C(c1ccc(Cl)cc1)N(Cc1ccccc1)C1CCCCC1	radioligand	10 µM	14.5%
O=C1N=C(N2CCCCN2)S/C1=C\c1ccc(F)cc1O	radioligand	10 µM	17%
CCN(CC)c1ccc(C2Nc3ccc(C(=O)c4ccccc4)cc3NC3=C2C(=O)CC(C)(C)C3)cc1 (stereo not shown)	radioligand	10 µM	-10%
Oc1cccc(Nc2nc(-c3ccc(F)cc3F)cs2)c1	radioligand	10 µM	67%
